In experiment [1] the target is Epidermal growth factor receptor (Homo sapiens, UniProt P00533). Kind of experiment: Inhibition of the epidermal growth factor receptor expressed in A431 cell line.
Experiment [2] can be described thus: Antiproliferative activity tested by using EGF- stimulated cellular proliferation of balb/MK mouse epidermal keratinocytes (balb/MK cells).
Experiment [3] can be described thus: Inhibition of the protein kinase C.
For experiment [4], the target named is Tyrosine-protein kinase ABL (Homo sapiens, UniProt P00519+P42684). Kind of experiment: Inhibition of recombinant v-Abl tyrosine kinase. The format is protein assay. The procedure, abridged: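 The reaction contained 20 mM Tris pH 7.5, 10 mM MgCl2, 10 µM [γ-32P]ATP and about 50 ng enzyme. Compounds were in DMSO. Reactions were stopped with trichloroacetic acid and aliquots were spotted on P81 paper.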

For orientation: IC50 means the concentration needed to halve the response being measured.

Epidermal growth factor receptor, sequence (P00533 whole entry): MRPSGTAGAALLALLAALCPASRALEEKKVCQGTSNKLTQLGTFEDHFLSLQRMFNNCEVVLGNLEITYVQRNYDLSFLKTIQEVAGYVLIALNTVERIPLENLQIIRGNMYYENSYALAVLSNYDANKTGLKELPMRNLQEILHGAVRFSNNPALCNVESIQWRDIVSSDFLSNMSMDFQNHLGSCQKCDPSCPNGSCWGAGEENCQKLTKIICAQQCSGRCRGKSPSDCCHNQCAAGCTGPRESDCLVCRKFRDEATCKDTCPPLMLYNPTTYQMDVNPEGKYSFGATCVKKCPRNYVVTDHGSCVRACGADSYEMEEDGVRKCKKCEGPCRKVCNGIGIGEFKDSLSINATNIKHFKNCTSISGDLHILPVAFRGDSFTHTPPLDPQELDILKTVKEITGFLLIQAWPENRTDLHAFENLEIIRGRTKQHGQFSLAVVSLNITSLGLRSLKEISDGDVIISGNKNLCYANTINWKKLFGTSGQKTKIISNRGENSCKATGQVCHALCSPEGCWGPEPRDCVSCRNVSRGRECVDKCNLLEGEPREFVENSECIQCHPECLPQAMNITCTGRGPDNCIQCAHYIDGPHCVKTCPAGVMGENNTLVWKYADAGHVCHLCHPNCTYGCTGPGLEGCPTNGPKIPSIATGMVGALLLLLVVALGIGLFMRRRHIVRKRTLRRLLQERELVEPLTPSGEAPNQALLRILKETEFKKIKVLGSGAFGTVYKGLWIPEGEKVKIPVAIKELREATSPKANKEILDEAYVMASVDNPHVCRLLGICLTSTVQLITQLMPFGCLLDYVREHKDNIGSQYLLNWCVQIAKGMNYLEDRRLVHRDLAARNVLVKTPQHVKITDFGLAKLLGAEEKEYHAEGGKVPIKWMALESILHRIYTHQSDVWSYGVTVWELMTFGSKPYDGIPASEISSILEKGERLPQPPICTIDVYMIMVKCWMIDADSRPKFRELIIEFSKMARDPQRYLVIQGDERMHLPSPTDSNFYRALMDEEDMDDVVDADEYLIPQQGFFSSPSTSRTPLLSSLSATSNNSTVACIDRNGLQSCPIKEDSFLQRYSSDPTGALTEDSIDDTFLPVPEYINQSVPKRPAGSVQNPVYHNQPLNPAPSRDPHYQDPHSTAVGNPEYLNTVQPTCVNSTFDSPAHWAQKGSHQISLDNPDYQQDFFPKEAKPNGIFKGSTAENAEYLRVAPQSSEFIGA

Turning to `O=C(O)c1ccc(S(=O)(=O)Oc2ccc(/C=C/[N+](=O)[O-])cc2)cc1`, the IC50 in experiment [1] is 1 µM; in experiment [2], greater than 50 µM; in experiment [3], greater than 500 µM; in experiment [4] it was 100 µM.

Turning to `C[C@@H](NC(=O)c1ccc(S(=O)(=O)Oc2ccc(/C=C/[N+](=O)[O-])cc2)cc1)C(=O)N[C@H](C)C(=O)NCCNC(=O)OC(C)(C)C`, the IC50 is greater than 50 µM in experiment [1], greater than 50 µM in experiment [2] and greater than 500 µM in experiment [3].

Consider `O=C(O)c1ccc(S(=O)(=O)Oc2ccc(/C=C/[N+](=O)[O-])cc2)cc1O`, for which the IC50 was 0.054 µM in experiment [1], greater than 50 µM in experiment [2], 500 µM in experiment [3] and 27 µM in experiment [4].

As to `CCCCNC(=O)c1ccc(S(=O)(=O)Oc2ccc(C=O)cc2)cc1`, the figures for the IC50 in experiment [1] and in experiment [2] were greater than 100 µM and greater than 50 µM, respectively.

For the compound `COC(=O)c1ccc(S(=O)(=O)Oc2ccc(/C=C/[N+](=O)[O-])cc2)cc1`, the IC50 in experiment [1] was 1.5 µM; in experiment [2], 12 µM; in experiment [3] it was greater than 500 µM; in experiment [4], greater than 100 µM.

On to `CC(C)(C)OC(=O)NCCNC(=O)c1ccc(S(=O)(=O)Oc2ccc(/C=C/[N+](=O)[O-])cc2)cc1`, for which the IC50 in experiment [1] was 1.4 µM; in experiment [2], 4.8 µM; in experiment [3] it was 320 µM; in experiment [4] it was greater than 100 µM.

Turning to `NCCNC(=O)c1ccc(S(=O)(=O)Oc2ccc(/C=C/[N+](=O)[O-])cc2)cc1`, the IC50 in experiment [1] is 5.4 µM; in experiment [2], 32 µM; in experiment [3], 60 µM; in experiment [4] it was 5 µM.

In the case of `C/C(=C\c1ccc(O)c(O)c1)[N+](=O)[O-]`, the IC50 in experiment [1] was 9.4 µM; in experiment [2] it was 2.1 µM; in experiment [3] it was greater than 500 µM; in experiment [4], 100 µM.

As for `CNC(=O)c1ccc(S(=O)(=O)Oc2ccc(/C=C/[N+](=O)[O-])cc2)cc1`, the IC50 turned out to be 0.4 µM in experiment [1], 5.2 µM in experiment [2], 290 µM in experiment [3] and 35 µM in experiment [4].

Regarding `COc1cc(/C=C/[N+](=O)[O-])ccc1OS(=O)(=O)c1ccc(C(=O)O)cc1`, the IC50 in experiment [1] was 2.8 µM; in experiment [2], 35 µM; in experiment [3], greater than 500 µM; in experiment [4] it was 40 µM.

For the compound `CNC(=O)c1ccc(S(=O)(=O)Oc2ccc(/C=C(\C)[N+](=O)[O-])cc2OC)cc1`, the half-inhibitory concentration (IC50) in experiment [1] is 4 µM; in experiment [2], 2.1 µM; in experiment [3], greater than 500 µM.

Take `O=[N+]([O-])/C=C/c1ccc(O)cc1`: the IC50 in experiment [1] was 10.1 µM; in experiment [2], 4.8 µM; in experiment [3], greater than 500 µM; in experiment [4], greater than 100 µM.

On to `COc1cc(/C=C/[N+](=O)[O-])ccc1OS(=O)(=O)c1ccc(C(=O)OC[C@H]2O[C@@H](n3cnc4c(N)ncnc43)[C@H](O)[C@@H]2O)cc1`, for which the IC50 is 0.5 µM in experiment [1], 45 µM in experiment [2], 10 µM in experiment [3] and 100 µM in experiment [4].

`CCCCNC(=O)c1ccc(S(=O)(=O)Oc2ccc(/C=C/[N+](=O)[O-])cc2)cc1`: the IC50 in experiment [1] was 4.8 µM; in experiment [2] it was 3.8 µM; in experiment [3], greater than 500 µM; in experiment [4], greater than 100 µM.

With `O=C(O)c1ccc(S(=O)(=O)Oc2ccc(/C=C/[N+](=O)[O-])cc2)c(O)c1`, the IC50 was 0.31 µM in experiment [1], greater than 50 µM in experiment [2], greater than 500 µM in experiment [3] and 100 µM in experiment [4].

As for `C[C@@H](NC(=O)c1ccc(S(=O)(=O)Oc2ccc(/C=C/[N+](=O)[O-])cc2)cc1)C(=O)N[C@H](C)C(=O)NCCN`, the IC50 in experiment [1] is 17 µM; in experiment [2], greater than 50 µM; in experiment [3] it was 250 µM; in experiment [4], 15 µM.

As to `COc1cc(/C=C/[N+](=O)[O-])ccc1O`, the IC50 is 7.9 µM in experiment [1], 3.5 µM in experiment [2], greater than 500 µM in experiment [3] and greater than 100 µM in experiment [4].

For the compound `COC(=O)c1ccc(S(=O)(=O)Oc2ccc(/C=C/[N+](=O)[O-])cc2)cc1O`, the figures for the IC50 in experiment [1], in experiment [2] and in experiment [4] were 1.8 µM, 5.7 µM and greater than 100 µM, respectively.

With `C[C@@H](NC(=O)c1ccc(S(=O)(=O)Oc2ccc(/C=C/[N+](=O)[O-])cc2)cc1)C(=O)N[C@H](C)C(=O)OC(C)(C)C`, the IC50 is 40 µM in experiment [1], 2.7 µM in experiment [2], greater than 450 µM in experiment [3] and greater than 100 µM in experiment [4].

As to `C[C@@H](NC(=O)[C@@H](C)NC(=O)c1ccc(S(=O)(=O)Oc2ccc(/C=C/[N+](=O)[O-])cc2)cc1)C(=O)O`, the IC50 in experiment [1] is 7 µM; in experiment [2], greater than 50 µM; in experiment [3], greater than 100 µM; in experiment [4], 35 µM.

With `O=[N+]([O-])/C=C/c1ccc(O)c(O)c1`, the IC50 in experiment [1] was 8.8 µM; in experiment [2], 2.9 µM; in experiment [3], greater than 500 µM; in experiment [4], 100 µM.

`Nc1ncnc2c1ncn2[C@@H]1O[C@H](COC(=O)c2ccc(S(=O)(=O)Oc3ccc(/C=C/[N+](=O)[O-])cc3)cc2)[C@@H](O)[C@H]1O`: the half-maximal inhibitory concentration (IC50) was 0.6 µM in experiment [1], 61 µM in experiment [2], 13 µM in experiment [3] and greater than 100 µM in experiment [4].

Regarding `CC(C)(C)NC(=O)c1ccc(S(=O)(=O)Oc2ccc(/C=C/[N+](=O)[O-])cc2)cc1`, the IC50 in experiment [1] is 1.3 µM; in experiment [2], 2.1 µM; in experiment [3] it was 340 µM; in experiment [4], greater than 100 µM.

Source of the values: ChEMBL document CHEMBL1125600, “Sulfonylbenzoyl-nitrostyrenes: potential bisubstrate type inhibitors of the EGF-receptor tyrosine protein kinase” (J Med Chem, 1991).
